A selection: hits, their analogues and other compounds. The true share with any hit is near 8.9%.
b-catenin transl: modulators of beta-catenin nuclear translocation, primary screen, imaging, HeLa cells, immunofluorescence, high-content; nuclear translocation activity, % at 5 µM; 190,000 tested, 0.3% active; AID 1665, 2009;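 active means nuclear translocation activity above 50% at 5 µM, with a well cell count of 50 or more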;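 further: per-cell ratio of nuclear to cytoplasmic median beta-catenin stain intensity; plate controls were DMSO negative control for no effect and GSK-3 inhibitor IX positive control for full effect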
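Test system: HeLa cells, endogenous beta-catenin; Compound: single 5 µM dose plus 0.02–20 µM confirmation series; Times: compound exposure 24 h at 37°C; Signal: fluorescence imaging of beta-catenin antibody stain plus DAPI; Read-out: % activation, nuclear-to-cytoplasmic median beta-catenin signal ratio per cell.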
Lmaj promast: Leishmania major promastigote growth inhibition, primary screen; Leishmania major promastigotes, resazurin fluorescence viability; inhibition, % at 10 µM; 200,000 tested, 9% active; AID 1063, 2008; in the data active means inhibition above about 50%;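 further: promastigotes grown with compound for 44 hours at 28 °C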
MT stabilizer: microtubule stabilizers in HeLa cells, primary screen, imaging, high-content imaging; HeLa tubulin immunostaining HCS, 24 h; share of cells brighter than vehicle mean+2SD; % tubulin-high responders, % at 10 µM; 200,000 tested, 0.83% active; AID 2205, 2009;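 active means plate Z-score above 3 for both tubulin-high and condensed-nucleus cell shares, with cell loss under 80%, at 10 µM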;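 further: anti alpha tubulin signal scored within the nucleus-defined area of each cell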
HSV augment: enhancers of HSV replication in host cells, fold increase, host cell viability; HSV replication augmentation in cells; maximum fold increase; 220,000 tested, 0.005% active; AID 1956, 2009; in the data active means maximum fold increase above about 1.5; tested in PC3 cells
Dynein transport: inhibitors of GR-EGFP nuclear translocation, primary screen, dynein cargo transport inhibitor project, imaging, high-content, 3617.4 mouse cells | test concentration mostly 20 µM; stimulated with dexamethasone, 1 µM; active compounds read low | z-score, hits read low | 220,000 tested, 0.47% active | AID 1381, 2008;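 active means plate z-score of nuclear minus cytoplasmic receptor signal below a set negative limit, without overly bright fluorescence or cell loss, cut at about -3.5 in these data, passing the limit was not always enough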;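 further: z-score of nuclear minus cytoplasmic ring GR-EGFP intensity difference per well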
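Medium: Induction medium lacking tetracycline, stripped serum | Probe or stimulus: 1.0 µM final dexamethasone stimulus | Schedule: 48 h induction, then 1 h compound, then 30 min agonist, 37 °C | Signal: Automated 10x imaging of fixed Hoechst-stained cells | Evaluation: Per-cell GR-EGFP intensity, nucleus versus surrounding cytoplasmic ring, well-averaged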
Numbers without * were called inactive; i = inactive; x = no result shown.

SMILES	b-catenin transl	Lmaj promast	MT stabilizer	HSV augment	Dynein transport
O=C(COc1c(Br)cc(Br)c2cccnc12)N1CCCCC1	0	5	2	i	-0.069
COC(=O)c1sc2ccccc2c1-n1cccc1C(=O)C(=O)Nc1ccc(C)cc1	x	3	32*	i	0.98
COc1cccc(/C=N/n2c(-c3ccco3)nc3ccccc3c2=O)c1	-1	2	2	i	-0.11
CCCCCCCCCC(=O)N/N=C(\C)c1cccnc1	-2	1	3	i	0.59
CCc1ccc(S(=O)(=O)/N=C2/C=C(Sc3ncn[nH]3)C(=O)c3ccccc32)cc1	-5	100*	2	x	-6.7*
Cc1ccc(C(=O)NC(=S)N2CCN(c3ccc([N+](=O)[O-])cc3)CC2)cc1	1	-8	2	i	-0.68
O=C(c1ccncc1)N1CCN(C2CCC(c3ccccc3)CC2)CC1 (centres undefined)	1	x	x	i	-1.1
COc1cc(C2C(C#N)=C(C)NC3=C2C(=O)c2ccccc23)cc(OC)c1OC (centres undefined)	5	15	16*	i	-1.1
O=c1[nH]c(CN2CCCCC2)nc2ccccc12	1	-1	4	i	-0.24
COc1ccc(NC(=O)CCN2CCCC(C)C2)cc1 (centres undefined)	4	2	15	i	0.35
O=C(COc1ccccc1)Nc1ccc2[nH]c(=O)[nH]c2c1	0	90*	6	i	0.4
CCCCc1c(C)c(C#N)c2[nH]c3ccccc3n2c1=O	2	65*	0	i	1.6
COc1ccc(Nc2nc(-c3sc(N)nc3C)cs2)cc1	2	26	1	i	-0.13
CC(C)(C)c1ccc(C2C3=C(CCCC3=O)NC3=C2C(=O)c2ccccc23)cc1 (centres undefined)	0	88*	3	i	-0.65
CCS(=O)(=O)N1CCN(C2CCC(C)CC2)CC1 (centres undefined)	0	90*	2	i	0.2
COCCCNCCOc1cc(C(C)C)ccc1C	0	91*	3	i	-0.43
COc1ccc(C(=O)C2CCCN(Cc3ccc4c(c3)OCCO4)C2)cc1F (centres undefined)	0	x	x	i	0.91
COc1ccc(Cc2noc(CN3CCN(C4CCc5ccccc5C4)CC3)n2)cc1OC (centres undefined)	0	8	3	i	-0.15
CC(=O)C1=C(NC(=O)c2ccccc2F)C[C@@H]2[C@H]1C2(C)C	-4	2	1	i	0.075
CC(=O)Nc1ccc(SCC(=O)c2cc(C)n(CC(F)(F)F)c2C)cc1	x	61*	2	i	1.1
CCn1c(SCC(=O)c2cc(OC)ccc2OC)nnc1C(C)C	1	-1	7	i	-2.3
CN(C)C(=S)N=Nc1[nH]c2ccccc2c1O	-4	97*	7	i	2.5
O=C(O)c1ccc(-n2cccn2)c([N+](=O)[O-])c1	0	-9	1	i	-0.78
Cc1ccc(S(=O)(=O)c2nc(S(C)(=O)=O)sc2NCC2CCCO2)cc1 (centres undefined)	-6	-3	1	i	-0.15
COc1ccc(NC(=O)Cc2coc3ccc4ccccc4c23)cc1S(=O)(=O)N1CCOCC1	1	78*	3	i	-0.56
SMILES	b-catenin transl	Lmaj promast	MT stabilizer	HSV augment	Dynein transport
CNC(=S)N(Cc1ccc(OC)cc1)C1CC(=O)N(c2ccc(Cl)cc2)C1=O (centres undefined)	x	52*	3	x	0.58
CCC(C)C(NC(=O)C1CCC(C)CC1)C(=O)NC(CCSC)C(=O)OC (centres undefined)	-3	68*	1	i	-0.36
CCCCn1c(=N)n(CC(O)COc2ccc(C)cc2)c2ccccc21 (centres undefined)	-4	101*	5	i	1.1
O=S(=O)(NC1c2cccc3cccc(c23)C1N1CCN(CCO)CC1)c1ccccc1 (centres undefined)	-5	71*	1	i	0.67
Cc1ccc2c(c1)S/C(=C/c1ccc[n+](C)c1)N2CCO	x	70*	4	i	-0.63
Cc1cccc2c1N(CCOc1ccccc1Cl)C(=O)C2=O	-2	67*	2	i	-0.0052
O=C1CSC(c2cccc([N+](=O)[O-])c2)N1CCN1CCCCC1 (centres undefined)	0	85*	3	i	0.082
CNC(=S)N(Cc1cc2cc(C)cc(C)c2[nH]c1=O)C1CCCC1	-1	60*	2	i	1.4
CC(C)(C)n1nnnc1C(c1cccnc1)N(Cc1ccccc1)Cc1ccco1 (centres undefined)	-4	85*	4	x	0.018
O=[N+]([O-])c1cccc(C(=Nc2ccc(Cl)cc2)NO)c1	-1	5	3	i	0.52
C=C(C)c1cccc(C(C)(C)NC(=O)N2CC(C)OC(C)C2)c1 (centres undefined)	-3	5	4	i	-1.2
Cc1ccc(/C=N/N2CCN(c3ccc(Cl)cc3)CC2)o1	0	-5	2	i	0.49
Oc1ccc(N=Cc2cc(Br)c(N3CCOCC3)o2)cc1	x	67*	1	i	-0.67
COc1ccc(S(=O)(=O)Nc2ccccc2OC)cc1NC(=O)CC1CC2CCC1C2 (centres undefined)	-3	100*	3	i	0.61
O=C(Nc1ccc(NC(=O)C2CC2)cn1)c1ccccc1Cl	2	-6	2	i	-0.18
C=CCNC(=O)/C(=C\c1ccc2c(c1)OCO2)NC(=O)c1ccc(Br)cc1	-1	-3	2	x	3
COCCC(=O)N1CCCC(C(=O)c2ccc3c4c(cccc24)CC3)C1 (centres undefined)	2	-1	2	i	-0.73
COc1ccc(CNCC(O)(c2ccc(Cl)cc2)c2ccc(Cl)cc2)cc1	-2	101*	2	i	-1
CCCn1c(=O)c2ccccc2n2c(SCC(=O)N3CCc4ccccc4C3)nnc12	1	2	3	i	-0.52
COCC(=O)OCc1cc2cccc(C)c2[nH]c1=O	-1	x	x	i	0.069
CSc1ccc(C2C(C#N)=C(N)N(c3ccccc3)C3=C2C(=O)CCC3)cc1 (centres undefined)	1	74*	3	i	1.1
Cc1cccc(NC(=O)c2ccc(COc3ccc4ccccc4c3)o2)n1	-2	0	3	i	0.032
Cc1cc2cc(CN(CCCO)S(=O)(=O)c3cccc4nsnc34)c(=O)[nH]c2cc1C	-2	4	5	i	-0.58
S=C(c1ccc(N2CCCC2)cc1)N1CCCCC1	x	88*	3	i	-0.00076
CC(C)Nc1nc(NC(C)C)nc(N(C#N)CCOc2ccc(Cl)cc2Cl)n1	3	81*	3	i	-0.2
Cc1ccc(Oc2ccc(-c3nnc(-c4ccccc4)o3)cc2[N+](=O)[O-])cc1C	1	60*	1	i	-0.15
